Test results from publication PMC4420653 (Biochemical pharmacology, 2015).
“And” between values parts separate entries of the source, which are not always exact repeats. Equal entries are not always repeated. “Also recorded” adds a separate entry of the source. Where two headings read alike, the source gives them in different places.

Columns and labels:
ALDH1A1 = conditions: read-out: Km of atRA formation; recombinant ALDH1A1; cited from earlier work
[1] = Tissue half-life of atRA from concentration-time curves after WIN 18,446; assay type: in vivo; conditions: C57BL/6-129, mouse, po, 125 mg/kg
[2] = system: atRA formation in mouse liver S10 protein; assay type: biochemical
AOX = conditions: cited from earlier work
[3] = system: atRA formation in mouse testis S10 fractions; assay: Inhibition of atRA formation by WIN 18,446 in testis S10 fractions; assay type: biochemical
[4] = system: atRA formation in mouse liver S10 fractions; assay: Inhibition of atRA formation by WIN 18,446 in liver S10 fractions; assay type: biochemical; conditions: read-out: IC50 for inhibition of atRA formation; pooled liver S10, 100 nM at-retinal, 2 mM NAD+
[5] = system: atRA formation in mouse liver S10 protein; assay: Time dependent inhibition of atRA formation in liver S10 protein; assay type: biochemical; conditions: pooled liver S10 protein, 1 µM WIN 18,446 preincubation
[6] = WIN 18,446 pharmacokinetics in mice; assay type: in vivo, mouse
[7] = system: atRA formation in testes S10 fractions; assay: atRA formation velocity in testes S10 fractions from WIN 18,446 treated mice; assay type: in vivo, mouse
[8] = system: ALDH1A1 and ALDH1A2 protein expression; assay: ALDH1A1 and ALDH1A2 protein expression in liver and testis of treated mice; assay type: in vivo, mouse; conditions: 8 days of treatment
Method in brief: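 Test compound was given orally at 125 mg/kg every 24 h for 8 days (n=3), alongside a single-dose group (n=3) and vehicle controls dosed with 1% gum tragacanth (n=8). S10 fractions (microsomes plus cytosol) were made from each mouse's testes (17–45 mg) and liver (114–309 mg), protein was measured by BCA, and ALDH1A1 and ALDH1A2 were quantified by LC-MS/MS. Mean ± SD.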

[9] = system: liver atRA concentrations; assay: Liver atRA concentrations after WIN 18,446 administration; assay type: in vivo, mouse
[10] = system: testis atRA concentrations; assay: Testis atRA concentrations after WIN 18,446 administration; assay type: in vivo, mouse; conditions: for testis atRA concentration: single dose
[11] = system: serum atRA concentrations; assay: Serum atRA concentrations after WIN 18,446 administration; assay type: in vivo, mouse
ALDH1A2 = biological target: T1, ALDH1A2 (Mus musculus, UniProt Q62148); conditions: mouse testes S10 fractions
T1 sequence (Q62148 1-518): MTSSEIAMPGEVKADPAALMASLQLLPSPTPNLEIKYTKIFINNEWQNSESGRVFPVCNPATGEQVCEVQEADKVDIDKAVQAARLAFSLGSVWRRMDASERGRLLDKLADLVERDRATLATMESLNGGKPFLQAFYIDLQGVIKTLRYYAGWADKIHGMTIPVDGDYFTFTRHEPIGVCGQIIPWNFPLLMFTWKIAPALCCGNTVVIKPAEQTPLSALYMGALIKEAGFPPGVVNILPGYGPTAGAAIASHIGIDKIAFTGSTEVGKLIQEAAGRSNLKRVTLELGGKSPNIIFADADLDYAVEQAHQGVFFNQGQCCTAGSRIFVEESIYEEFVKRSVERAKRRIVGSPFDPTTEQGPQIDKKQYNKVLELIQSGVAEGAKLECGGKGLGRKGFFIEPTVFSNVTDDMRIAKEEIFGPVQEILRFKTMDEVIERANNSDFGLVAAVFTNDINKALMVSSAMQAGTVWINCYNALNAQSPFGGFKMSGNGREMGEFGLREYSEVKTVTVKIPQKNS

[12] = 500 nM, ultracentrifugation
[13] = system: atRA formation in human testis; conditions: human testicular tissue; cited from earlier work
[14] = system: atRA formation in the mouse liver; conditions: cited from earlier work
[15] = eight daily doses 125 mg/kg po, mice
[16] = 125 mg/kg once a day for 8 days

In the case of `CC1=C(/C=C/C(C)=C/C=C/C(C)=C/C=O)C(C)(C)CCC1` [at-retinal, all-trans retinal], the Km (ALDH1A1) is listed as 0.285 µM.

For `CC1=C(/C=C/C(C)=C/C=C/C(C)=C/C(=O)O)C(C)(C)CCC1` [atRA, all-trans retinoic acid], the half-life ([1]; liver) was < 30 min, the half-life ([1]; serum) was 30 ± 6 min and the half-life ([1]; testis) was 78 ± 6 min.

In the case of `NNc1nncc2ccccc12` [hydralazine], the “inhibition of atRA formation” value ([2]; hydralazine 1 mM, 45 min preincubation, liver S10, 1000 nM at-retinal) is listed as “approximately 50%”, the KI (AOX) is listed as 83 ± 27 µM and the kinact (AOX) is listed as 3.8 ± 0.4 hr-^1.

In the case of `O=C(NCCCCCCCCNC(=O)C(Cl)Cl)C(Cl)Cl` [WIN 18,446], the IC50 ([3]; read-out: IC50 for inhibition of atRA formation, pooled testis S10, 100 nM at-retinal, 2 mM NAD+) is reported as 0.059 ± 0.001 µM, the “maximum inhibition of atRA formation” value ([3]; testis S10 fractions) is reported as > 95% and the IC50 [4] is reported as 0.092 ± 0.002 µM. For the same compound, the “time dependent inhibition of atRA formation” value [5] was “not liver S10 protein; also recorded: not in the liver”, the “inhibition of atRA formation” value ([2]; WIN 18,446 5000 nM alone, 1000 nM at-retinal, Figure 2D) was 60 ± 2% and the “average concentration over the 24 hour dosing interval” value ([6]; day 8 of dosing 125 mg/kg po) was 3.5 µM. The “AUC0–24” value [6, 15] was 87.6 µM·h, the Cmax [6, 15] was 8.5 µM and the “increase in Cmax versus single dose” value ([6]; eight daily doses vs single dose) was 7 fold. The “AUC0-∞” value ([6]; single dose 125 mg/kg po, mice) was 2.5 µM·h, the Cmax ([6]; single dose 125 mg/kg po, mice) was 1.3 µM and the “average concentration over a 24 hour interval” value ([6]; single dose 125 mg/kg po, mice) was 0.1 µM. For the same compound, the “time to reach Cmax” value ([6]; single dose 125 mg/kg po, mice) was ≤ 30 min, the “two compartment model parameter A” value ([6]; single dose, fit of equation 4) was -6.6 µM and the “two compartment model parameter B” value ([6]; single dose, fit of equation 4) was 6.2 µM. The “two compartment model parameter C” value ([6]; single dose, fit of equation 4) was 0.4 µM, the “two compartment model parameter α” value ([6]; single dose, fit of equation 4) was 1.3e+06 h⁻¹ and the “two compartment model parameter β” value ([6]; single dose, fit of equation 4) was 3.7 h⁻¹. For the same compound, the “two compartment model parameter γ” value ([6]; single dose, fit of equation 4) was 0.2 hr-^1, the “decrease in atRA formation in testes S10” value ([7]; at the time of the 8th dose (24 hours after 7th dose)) was 79 ± 5% and the “decrease in atRA formation in testes S10” value ([7]; testes collected 24 hours after single dose 125 mg/kg, 125 mg/kg) was 55 ± 2% and 55%. For the same compound, the “change in ALDH1A1 or ALDH1A2 expression in liver or testis” value [8] was “not significantly altered; also recorded: not significantly changed”, the “average liver atRA concentration” value [9, 16] was 5.4 ± 1.9 pmol/g and the “reduction in average liver atRA concentration versus vehicle” value [9, 16] was 32% and 32 ± 3%. The “decrease in liver atRA” value ([9]; abstract, dosing not specified) was 50%, the “time of first significant reduction of liver atRA” value ([9]; after the first dose, p < 0.01) was 0.5 h and the “decrease in hepatic atRA concentration” value ([9]; single dose) was 42%. For the same compound, the “time of return of liver atRA to baseline” value ([9]; single dose) was 12 h, the “liver atRA concentration” value ([9]; single dose, by 4 hours after dosing) was 58 % of control and the “hepatic atRA concentration on return” value ([9]; single dose, within 24 hours) was 100%. The “average testicular atRA concentration over the 24 hours dosing interval” value [10, 16] was 1.5 ± 0.3 pmol/g, the “testicular atRA concentration, average for the dosing interval” value [10, 16] was 33 % of control and 33 ± 5 % of control and the “decrease in testicular atRA” value ([10]; abstract, dosing not specified) was “over 90%”. For the same compound, the “time of first significant reduction of testis atRA” value ([10]; after the first dose, p < 0.01) was 0.5 h, the “observed decrease in testis atRA concentrations” value ([10]; following WIN 18,446 dosing (compared with single dose prediction)) was 67% and the “testis atRA concentration” value ([10]; 24 hours after dosing) was 23 % of control. The “testis atRA concentration” value ([10]; by 4 hours) was < 10 % of control, the “testicular atRA concentration” value ([10]; time 0 hr before the 8th dose) was 60 % of control and the “average serum atRA concentration” value [11, 16] was 1.3 ± 0.7 pmol/g. For the same compound, the “time of first significant decrease of serum atRA” value ([11]; after the first dose, p < 0.05) was 2 h, the “time of return of serum atRA to baseline” value ([11]; single dose) was 24 h and the “serum atRA concentration” value ([11]; single dose, by 4 hours) was < 20 % of control. The “KI (time dependent inhibition)” value (ALDH1A2) was 0.42 ± 0.19 µM, the “fu in mouse serum” value [12] was > 0.99 and the “inhibition of atRA formation in human testis” value [13] was “more than 95%”.

In the case of `Cc1ncc(CO)c(C=O)c1O` [pyridoxal], the “inhibition of atRA formation” value [14] is given as “approximately 5%”.
